Laboratory results reported in ChEMBL document CHEMBL4118103, “Synthesis and Bioactivity Investigation of the Individual Components of Cyclic Lipopeptide Antibiotics” (J Med Chem, 2018).
≈ marks a conversion by molar mass, not a printed value. Bridge positions count the residues as written; N and C are the ends. Square brackets hold non-standard residues; d marks the D form. Peptide text beside a SMILES is read from it. * marks the point of attachment. Heptanoyl(6-Me) = CC(C)CCCCC(=O)*; Octanoyl(7-Me) = CC(C)CCCCCC(=O)*; Nonanoyl = CCCCCCCCC(=O)*; Heptanoyl = CCCCCCC(=O)*; Dab = NCC[C@H](N)C(=O)O; Nva = CCC[C@H](N)C(=O)O

Experiments:
Escherichia coli [1] = assay: Antibacterial activity against Escherichia coli ATCC 25922 after 18 hrs by agar dilution method; type: functional; settings: ATCC 25922, 18 h
Procedure, shortened: (§1)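 Serial two-fold agar dilution per CLSI; bacteria cultured in Mueller-Hinton broth, inoculum about 10^4 cfu/spot; final concentrations 0.03-128 µg/mL; plates incubated 35 °C for 18 h. MIC = lowest concentration preventing visible growth; representative of at least two independent experiments, a third run when the two disagreed.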

Escherichia coli [2] = assay: Antibacterial activity against extended-spectrum beta-lactamase producing Escherichia coli isolate 14-11 after 18 hrs by agar dilution method; type: functional; settings: isolate 14-11, 18 h; procedure, shortened: as §1
Klebsiella pneumoniae [3] = assay: Antibacterial activity against extended-spectrum beta-lactamase producing Klebsiella pneumoniae 700603 after 18 hrs by agar dilution method; type: functional; settings: Klebsiella pneumoniae, 700603, 18 h; procedure, shortened: as §1
Klebsiella pneumoniae [4] = assay: Antibacterial activity against NDM-1 producing Klebsiella pneumoniae ATCC BAA-2146 after 18 hrs by agar dilution method; type: functional; settings: ATCC BAA-2146, 18 h; procedure, shortened: as §1
Pseudomonas aeruginosa = assay: Antibacterial activity against Pseudomonas aeruginosa ATCC 27853 after 18 hrs by agar dilution method; type: functional; settings: ATCC 27853, 18 h; procedure, shortened: as §1
Acinetobacter baumannii = assay: Antibacterial activity against Acinetobacter baumannii ATCC 19606 after 18 hrs by agar dilution method; type: functional; settings: ATCC 19606 = CIP 70.34 = JCM 6841, 18 h; procedure, shortened: as §1
[5] = Cytotoxicity against African green monkey Vero cells after 72 hrs by MTT assay; type: cell-based; settings: chlorocebus sabaeus, Vero cells
Procedure, shortened: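 Vero cells seeded at 2x10^3 cells/well, incubated 24 h at 37 °C, 5% CO2, then exposed to compound 72 h; MTT added for 2 h, medium removed, formazan dissolved in DMSO, absorbance read at 570 nm. Viability relative to untreated cells (100%); CC50 as mean ± SD of three independent experiments, each in triplicate.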

[6] = Acute toxicity in iv dosed ICR mouse assessed as survival measured daily for 7 days; type: organism-based; settings: in vivo
Procedure, shortened: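 ICR mice, 18 to 22 g, 4 weeks old, 10 per group (5 male, 5 female). Four to five intravenous dose groups per compound. Survival recorded daily for 7 days. LD50 (dose per kg body weight lethal to 50%) calculated by the Bliss method. LD50 values compared by one-way ANOVA.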

Mus musculus [7] = assay: Nephrotoxicity in ICR mouse assessed as tubular dilation at 2.5 mg/kg, iv bid for 7 days measured after 2 hrs post last dose by hematoxylin and eosin staining based assay; type: toxicity, organism-based; settings: in vivo
Procedure, shortened: (§2)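 ICR mice, 18-22 g, 4 weeks old, n=8 per group (4 male, 4 female); component in saline (0.25 mg/mL, kept at 4 °C) given iv at 2.5 mg/kg twice daily, 8 h apart, for 7 days. Kidneys taken 2 h after last dose, formalin-fixed, paraffin-embedded, sectioned, H&E stained and examined by light microscopy; saline controls included.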

Mus musculus [8] = assay: Nephrotoxicity in ICR mouse assessed as induction of prominent nuclei at 2.5 mg/kg, iv bid for 7 days measured after 2 hrs post last dose by hematoxylin and eosin staining based assay; type: toxicity, organism-based; settings: in vivo; procedure, shortened: as §2
Mus musculus [9] = assay: Nephrotoxicity in ICR mouse assessed as pale tubular casts at 2.5 mg/kg, iv bid for 7 days measured after 2 hrs post last dose by hematoxylin and eosin staining based assay; type: toxicity, organism-based; settings: in vivo; procedure, shortened: as §2

Row | SMILES | MIC (Escherichia coli [1]) | MIC (Escherichia coli [2]) | MIC (Klebsiella pneumoniae [3]) | MIC (Klebsiella pneumoniae [4]) | MIC (Pseudomonas aeruginosa) | MIC (Acinetobacter baumannii) | CC50 at 72 h [5] | LD50 at 168 h [6] | Activity (Mus musculus [7]) | Activity (Mus musculus [8]) | Activity (Mus musculus [9])
1 | CC(C)CCCCC(=O)N[C@@H](CCN)C(=O)N[C@H](C(=O)N[C@@H](CCN)C(=O)N[C@H]1CCNC(=O)[C@H]([C@@H](C)O)NC(=O)[C@H](CCN)NC(=O)[C@H](CCN)NC(=O)[C@H](C(C)C)NC(=O)[C@@H](CC(C)C)NC(=O)[C@H](CCN)NC1=O)[C@@H](C)O ({Heptanoyl(6-Me)}-[Dab]T[Dab][Dab][Dab][dL]V[Dab][Dab]T; lactam 4-C) | 0.5 µg/mL (≈ 0.438 µM) | 0.25 µg/mL (≈ 0.219 µM) | 0.5 µg/mL (≈ 0.438 µM) | 0.5 µg/mL (≈ 0.438 µM) | 2 µg/mL (≈ 1.75 µM) | 1 µg/mL (≈ 0.876 µM) | 225 µg/mL (≈ 197 µM) | 13.2 mg/kg |  |  | 
2 | CCC[C@@H]1NC(=O)[C@@H](CC(C)C)NC(=O)[C@H](CCN)NC(=O)[C@@H](NC(=O)[C@H](CCN)NC(=O)[C@@H](NC(=O)[C@H](CCN)NC(=O)CCCCC(C)C)[C@@H](C)O)CCNC(=O)[C@H]([C@@H](C)O)NC(=O)[C@H](CCN)NC(=O)[C@H](CCN)NC1=O ({Heptanoyl(6-Me)}-[Dab]T[Dab][Dab][Dab][dL][Nva][Dab][Dab]T; lactam 4-C) | 0.5 µg/mL (≈ 0.438 µM) | 0.25 µg/mL (≈ 0.219 µM) | 0.5 µg/mL (≈ 0.438 µM) | 0.5 µg/mL (≈ 0.438 µM) | 1 µg/mL (≈ 0.876 µM) | 0.5 µg/mL (≈ 0.438 µM) | 168 µg/mL (≈ 147 µM) | 12.4 mg/kg |  |  | 
3 | CC(C)CCCCC(=O)N[C@@H](CCN)C(=O)N[C@H](C(=O)N[C@H](CO)C(=O)N[C@H]1CCNC(=O)[C@H]([C@@H](C)O)NC(=O)[C@H](CCN)NC(=O)[C@H](CCN)NC(=O)[C@H]([C@@H](C)O)NC(=O)[C@@H](Cc2ccccc2)NC(=O)[C@H](CCN)NC1=O)[C@@H](C)O ({Heptanoyl(6-Me)}-[Dab]T[dS][Dab][Dab][dF]T[Dab][Dab]T; lactam 4-C) | 0.25 µg/mL (≈ 0.215 µM) | 0.25 µg/mL (≈ 0.215 µM) | 0.5 µg/mL (≈ 0.429 µM) | 0.5 µg/mL (≈ 0.429 µM) | 2 µg/mL (≈ 1.72 µM) | 0.25 µg/mL (≈ 0.215 µM) | > 500 µg/mL | 17 mg/kg | Non-Toxic | Non-Toxic | Non-Toxic
4 | CC(C)CCCCC(=O)N[C@@H](CCN)C(=O)N[C@H](C(=O)N[C@H](CO)C(=O)N[C@H]1CCNC(=O)[C@H]([C@@H](C)O)NC(=O)[C@H](CCN)NC(=O)[C@H](CCN)NC(=O)[C@H]([C@@H](C)O)NC(=O)[C@@H](CC(C)C)NC(=O)[C@H](CCN)NC1=O)[C@@H](C)O ({Heptanoyl(6-Me)}-[Dab]T[dS][Dab][Dab][dL]T[Dab][Dab]T; lactam 4-C) | 0.25 µg/mL (≈ 0.221 µM) | 0.12 µg/mL (≈ 0.106 µM) | 0.5 µg/mL (≈ 0.442 µM) | 0.5 µg/mL (≈ 0.442 µM) | 4 µg/mL (≈ 3.54 µM) | 0.12 µg/mL (≈ 0.106 µM) | 318 µg/mL (≈ 281 µM) | 20.5 mg/kg | Toxic | Toxic | Toxic
5 | CC(C)CCCCCC(=O)N[C@@H](CCN)C(=O)N[C@H](C(=O)N[C@@H](CCN)C(=O)N[C@H]1CCNC(=O)[C@H]([C@@H](C)O)NC(=O)[C@H](CCN)NC(=O)[C@H](CCN)NC(=O)[C@H](CC(C)C)NC(=O)[C@@H](CC(C)C)NC(=O)[C@H](CCN)NC1=O)[C@@H](C)O ({Octanoyl(7-Me)}-[Dab]T[Dab][Dab][Dab][dL]L[Dab][Dab]T; lactam 4-C) | 1 µg/mL (≈ 0.855 µM) | 1 µg/mL (≈ 0.855 µM) | 1 µg/mL (≈ 0.855 µM) | 1 µg/mL (≈ 0.855 µM) | 2 µg/mL (≈ 1.71 µM) | 1 µg/mL (≈ 0.855 µM) | 87 µg/mL (≈ 74.4 µM) |  |  |  | 
6 | CCCCCCC(=O)N[C@@H](CCN)C(=O)N[C@H](C(=O)N[C@@H](CCN)C(=O)N[C@H]1CCNC(=O)[C@H]([C@@H](C)O)NC(=O)[C@H](CCN)NC(=O)[C@H](CCN)NC(=O)[C@H](CC(C)C)NC(=O)[C@@H](Cc2ccccc2)NC(=O)[C@H](CCN)NC1=O)[C@@H](C)O [POLYMYXIN B4] (Heptanoyl-[Dab]T[Dab][Dab][Dab][dF]L[Dab][Dab]T; lactam 4-C) | 0.5 µg/mL (≈ 0.425 µM) | 0.5 µg/mL (≈ 0.425 µM) | 1 µg/mL (≈ 0.851 µM) | 0.5 µg/mL (≈ 0.425 µM) | 1 µg/mL (≈ 0.851 µM) | 0.5 µg/mL (≈ 0.425 µM) | 160 µg/mL (≈ 136 µM) |  |  |  | 
7 | CCCCCCCCC(=O)N[C@@H](CCN)C(=O)N[C@H](C(=O)N[C@@H](CCN)C(=O)N[C@H]1CCNC(=O)[C@H]([C@@H](C)O)NC(=O)[C@H](CCN)NC(=O)[C@H](CCN)NC(=O)[C@H](CC(C)C)NC(=O)[C@@H](Cc2ccccc2)NC(=O)[C@H](CCN)NC1=O)[C@@H](C)O [POLYMYXIN B5] (Nonanoyl-[Dab]T[Dab][Dab][Dab][dF]L[Dab][Dab]T; lactam 4-C) | 2 µg/mL (≈ 1.66 µM) | 2 µg/mL (≈ 1.66 µM) | 2 µg/mL (≈ 1.66 µM) | 4 µg/mL (≈ 3.32 µM) | 4 µg/mL (≈ 3.32 µM) | 2 µg/mL (≈ 1.66 µM) | 33 µg/mL (≈ 27.4 µM) |  |  |  | 
